Screening results (PubChem BioAssay)
In the library only some 3.9% were active in any assay of this set; here they are far more common.
CHOP inh: CHOP inhibition in unfolded protein response; inhibition, % at 10 µM; CHO-K1 CHOP-promoter luciferase, tunicamycin-induced, 15-18 h; 220,000 compounds, 3.8% hits;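 active = compounds that reduced the stress-induced luciferase reporter signal by more than about 70% of percent inhibition, limit read from the data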
Jurkat NFkB inh: lowers PMA/ionomycin-induced NF-kB signal in Jurkat cells | PMA/ionomycin-induced NF-kB luciferase reporter, luminescence | inhibition, % at 4 µM | 330,000 compounds, 0.53% hits; in the data active = inhibition above about 50%
697 NFkB inh: lowers PMA/ionomycin-induced NF-kB signal in 697 B cells. AID 435022. inhibition, % at 4 µM. 330,000 compounds, 0.33% hits. 697 B-cell NF-kB luciferase reporter, 16 h; in the data active = inhibition above about 35%
UPR XBP1 act: adaptive UPR (XBP1) activation; activation, % at 20 µM; CHO-XBP1 luciferase reporter, IRE1-XBP1 UPR activation, luminescence; percent of tunicamycin response, DMSO as zero; 330,000 compounds, 0.33% hits;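 active = versus positive control, 20 µM dose yields 30% or more activation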
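Material: CHO cell line with stable XBP1 luciferase reporter; schedule: 16-18 h cell attachment at 37 °C, then 6 h compound exposure; signal: glow luminescence from Steady-Glo reagent; medium: serum-containing F12 medium, 10% FBS; benchmarks: tunicamycin 10 µg/mL and vehicle-only wells; read-out: percent activation relative to tunicamycin reference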
UPR CHOP act: apoptotic UPR (CHOP) activation | CHO-CHOP luciferase reporter, luminescence; percent of tunicamycin response over DMSO baseline | activation, % at 10 µM | 330,000 compounds, 0.34% hits | AID 449763;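 active = at 10 µM dose, activation of 40% or more, normalized to positive control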
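Dosing – one dose, 10 µM in 0.5% DMSO · System – CHO-CHOP cells, stable luciferase reporter of PERK-eIF2a-CHOP signalling · Input – 500 cells/well · Control set – tunicamycin 10 µg/mL final as positive, DMSO-only wells as negative · Timing – 6 h compound treatment, 37 °C · Measure – % activation vs tunicamycin · Technique – luminescence read with Steady-Glo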
Gli-Sufu block: blocks Gli-Sufu signaling in a luciferase reporter; Sufu-KO-LIGHT fibroblasts, Gli luciferase reporter luminescence; inhibition, % at 5 µM; 340,000 compounds, 0.74% hits;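 active = inhibition above about 55%, limit read from the data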
Jurkat NFkB conf: lowers PMA/ionomycin-induced NF-kB signal in Jurkat cells. Jurkat NF-kB luciferase, 16 h. shares compounds with Jurkat NFkB inh. 2,700 compounds, 27% hits. inhibition, % at 4 µM. AID 435020;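 active = inhibition reaching about 45% at 4 µM in either replicate, limit read from the data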
Of the large screens only hits and unclear results are named; the others gave an inactive call (follow-up assays come after a bar, where shown).

CCn1cc(CN2CCc3c([nH]c4ccccc34)C2c2cccc(OC)c2)c(C)n1 (configuration not stated)	none
C[C@@]12C(=O)Nc3ccc(Br)cc3C(=O)N1[C@H]1c3cc(Br)ccc3OC[C@@H]1[C@@H]2c1ccccc1	none (no result: CHOP inh)
Cc1ccc(S(=O)(=O)N2CCN(C(=O)C3CCCC3)CC2)cc1C	none (no result: CHOP inh)
COc1ccc(CNCC(=O)Nc2ccccc2-n2cccc2)cc1	Jurkat NFkB inh 68 | Jurkat NFkB conf inactive
Oc1c(Cl)cc(Cl)cc1C1Nc2ccccc2-n2cccc21 (configuration not stated)	none
CSc1nc(N(C)NC(=O)c2ccc(F)cc2)c2ccccc2n1	Jurkat NFkB inh 51 | Jurkat NFkB conf inactive
O=C(COC(=O)c1cc([N+](=O)[O-])ccc1N1CCOCC1)c1ccc(Br)cc1	none (no result: CHOP inh)
Cc1ccc2c(C(=O)CN3CCC(C(N)=O)CC3)c(C)[nH]c2c1	none (no result: CHOP inh, Gli-Sufu block)
CCN(CC)C(C)C(=O)N1c2ccccc2Sc2ccccc21 (configuration not stated)	none (no result: Jurkat NFkB inh, 697 NFkB inh, UPR XBP1 act, UPR CHOP act, Gli-Sufu block)
C(=C\c1nccc2c1[nH]c1ccccc12)/c1ccccc1	none
O=C(CCc1ccccc1)NCC(c1ccco1)N1CCc2ccccc21 (configuration not stated)	Jurkat NFkB inh 59 (no result: CHOP inh) | Jurkat NFkB conf inactive
COc1cccc(C2CC(=O)Nc3cc4c(cc32)OCCO4)c1OC(C)C (configuration not stated)	none
CN1/C(=C\C(=O)Nc2ccc(Cl)cc2)C(C)(C)c2ccccc21	none
C(=C\c1ccccc1)/CSc1nnc(-c2ccccc2)n1Cc1ccco1	Jurkat NFkB inh 60 (no result: CHOP inh) | Jurkat NFkB conf inactive
CCN1/C(=C/C=C/c2oc3ccc4ccccc4c3[n+]2CC)Oc2ccc3ccccc3c21	CHOP inh 70.0, Jurkat NFkB inh 92.5, Gli-Sufu block 73.5 | Jurkat NFkB conf inactive
C/C(=N\Nc1ccc(F)cc1F)c1ccc(F)cc1	none (no result: Gli-Sufu block)
Cc1c(C(=O)C(=O)N2CC=C(c3ccccc3)CC2)c2ccccc2n1C	Jurkat NFkB inh 53 | Jurkat NFkB conf inactive
COc1ccc(CCn2c(C)cc(C(=O)CN3C(=O)C(=O)N(C4CCCC4)C3=O)c2C)cc1OC	none (no result: CHOP inh)
COc1ccc(C2(c3ccc(OC)cc3)NC(=O)N(CC(=O)NC3(C#N)CCCCC3)C2=O)cc1	none (no result: CHOP inh)
COc1ccc(C(=S)N2CCOCC2)cc1OC(=O)c1ccc(C)cc1	none (no result: CHOP inh)
CCOCCCNC(=O)c1ccc2c(c1)ncn2-c1ccc(C)cc1C	none (no result: CHOP inh)
CCOC(=O)c1ccc2nc(Nc3nc4ccc(F)cc4s3)sc2c1	CHOP inh 90, Jurkat NFkB inh 56 | Jurkat NFkB conf 85
c1cnc(SCCOc2ccc3c(c2)CCC3)nc1	none | Jurkat NFkB conf inactive
CCOc1ccc(OCCNC(=O)c2ccc3c(c2)nnn3CC)cc1	none (no result: CHOP inh)
CN=c1scc(-c2cccs2)n1/N=C/c1ccccc1O	CHOP inh 93.9, Jurkat NFkB inh 77.5, Gli-Sufu block 81.2 | Jurkat NFkB conf 81.5
N=C(N)SCCc1ccc(CCSC(=N)N)cc1	none (no result: Jurkat NFkB inh, 697 NFkB inh, UPR XBP1 act, UPR CHOP act, Gli-Sufu block)
CCN(c1ccccc1)S(=O)(=O)c1ccc(C(=O)NC2CCN(Cc3ccccc3)CC2)cc1	Jurkat NFkB inh 73.9 (no result: CHOP inh) | Jurkat NFkB conf 65.3
Nc1ccc(C23CC4CC(CC(O)(C4)C2)C3)cc1	none
CN(CC(=O)Nc1ccc(Cl)c(C(F)(F)F)c1)C(=O)c1cn2ccccc2n1	none (no result: CHOP inh)
Cc1cccc(N2CCN(C(=O)c3ccc(CS(=O)(=O)c4ccccc4C)o3)CC2C)c1 (configuration not stated)	Jurkat NFkB inh 65.1 (no result: CHOP inh) | Jurkat NFkB conf 51.9
O=C(c1cccc(S(=O)(=O)N2CCCC2)c1)N1CCN(S(=O)(=O)c2cccc(Cl)c2)CC1	none (no result: CHOP inh, Jurkat NFkB inh, 697 NFkB inh, UPR XBP1 act, UPR CHOP act)
Cc1cc(NC(=O)c2cc(-c3cccs3)on2)no1	none
Cc1ccc(CNC(=O)Cc2ccc(-n3cccc3)cc2)cc1	Jurkat NFkB inh 52.7 | Jurkat NFkB conf inactive
Cc1cccc(N2CCN(C(=O)c3cccc(N4CCCC4=O)c3)C(C)C2)c1 (configuration not stated)	Jurkat NFkB inh 56 (no result: CHOP inh) | Jurkat NFkB conf inactive
O=c1cc(-c2ccccc2)[nH]c2ccc(F)cc12	none (no result: Jurkat NFkB inh, 697 NFkB inh, UPR XBP1 act, UPR CHOP act)
O=C(NCCCC(NC(=O)OCc1ccccc1)C(=O)O)OCc1ccccc1 (configuration not stated)	none (no result: CHOP inh)
Cc1ccc(SCC(=O)OCC(=O)NCCCc2ccccc2)cc1	none (no result: CHOP inh)
c1ccc(-c2nnc(SCc3nnc(-c4cccs4)o3)o2)cc1	none
COc1cccc(CN2CCN(CC(=O)NCCc3ccccc3)CC2)c1	none (no result: CHOP inh)
CCC(=O)N1c2ccc(S(=O)(=O)N3CCN(c4ccc([N+](=O)[O-])cc4)CC3)cc2CC1C (configuration not stated)	Jurkat NFkB inh 51.7, Gli-Sufu block 57.5 (no result: CHOP inh) | Jurkat NFkB conf 64.8
Cc1ccc(S(=O)(=O)c2nnn3c2nc(N2CCC(C(N)=O)CC2)c2ccccc23)cc1	none (no result: CHOP inh)
O=C(NC(=S)Nc1ccccn1)c1ccccc1	none | Jurkat NFkB conf inactive
CC(Sc1nnc(-c2ccccc2)c(-c2ccccc2)n1)C(=O)NCC1CCCO1 (configuration not stated)	none (no result: CHOP inh)
CC1(C)CC(=O)C(C2C3=C(CC(C)(C)CC3=O)OC3=C2C(=O)CC(C)(C)C3)=C(O)C1	none
CCCCCOc1ccc(Br)cc1/C(C)=N/NC1=NCCN1	Jurkat NFkB inh 63 (no result: CHOP inh) | Jurkat NFkB conf inactive
Cc1ccc(S(=O)(=O)N(C)/N=C/c2ccc(N(C)C)cc2)cc1	none (no result: CHOP inh)
O=c1cc[nH]c2ccc(Cl)cc12	none
CCOc1ccc(NC(=O)C(CC(=O)O)Cc2ccccc2)cc1 (configuration not stated)	none
O=C(Nc1ccc(Oc2ccccc2)nc1)C1CCCCN1Cc1ccco1 (configuration not stated)	Jurkat NFkB inh 53.1 (no result: CHOP inh) | Jurkat NFkB conf inactive
CCC1=Nc2cc(C(=O)NCc3cccnc3)ccc2Sc2ccc(C)cc21	Jurkat NFkB inh 56.4 | Jurkat NFkB conf inactive
C=CCCC(=O)Nc1nc(C)c(-c2csc(Nc3ccccc3OC)n2)s1	Jurkat NFkB inh 53.0 | Jurkat NFkB conf inactive
Cc1cccc(-n2ncc3c(NCc4cccnc4)ncnc32)c1	none
CCCC(=O)NC(c1ccc(OC)c(OC)c1)c1cc(Cl)c2cccnc2c1O (configuration not stated)	none
COCCSc1nnc(NC(=O)COc2ccc3c(c2)OCO3)s1	none (no result: CHOP inh)
COc1ccc(N2C(=O)CSC23C(=O)N(CC(=O)NC2CCCC2)c2ccccc23)cc1 (configuration not stated)	none (no result: CHOP inh)
COc1ccccc1NC(=O)c1cccc(S(=O)(=O)N2CCN(c3ccccc3)CC2)c1	none (no result: CHOP inh)
